# Test results as given in paper PMC10052233 (JACS Au, 2023).
# Tests used:
# apo-NDM-1 [1] = molecular target: T1, apo-NDM-1 (Klebsiella pneumoniae, UniProt C7C422); assay: 1H-15N TROSY-HSQC and 19F NMR titration of apo-NDM-1 with inhibitors; assay type: binding; conditions: apo-NDM-1, 298 K
# di-Zn-NDM-1 [2] = molecular target: T2, di-Zn-NDM-1 (Klebsiella pneumoniae, UniProt C7C422); assay: 1H-15N TROSY-HSQC and 19F NMR titration of di-Zn-NDM-1 with inhibitors; assay type: binding; conditions: di-Zn-NDM-1, 298 K
# di-Zn-NDM-1 [3] = molecular target: T2, di-Zn-NDM-1; assay: 19F NMR titration, dissociation constant with di-Zn-NDM-1; assay type: binding
# Method in brief: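 NDM-1 (residues 36−270) carrying a C-terminal His6 tag, expressed in E. coli BL21 (DE3) and purified by Ni2+-affinity and size-exclusion chromatography. di-Zn protein, 0.1−0.3 mM, titrated with test compound at ratios chosen so the protein was mostly bound. 19F spectra recorded at each ratio. Kd derived from titration of the residue Y229 signal.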
# di-Zn-NDM-1 [4] = molecular target: T2, di-Zn-NDM-1; assay: Thermal stability by circular dichroism, di-Zn-NDM-1
# apo-NDM-1 [5] = molecular target: T1, apo-NDM-1; assay: Thermal stability by circular dichroism, apo-NDM-1; conditions: CD, ellipticity at 208 nm; apo-NDM-1 alone 46.1 °C
# T2 sequence (C7C422 36-270): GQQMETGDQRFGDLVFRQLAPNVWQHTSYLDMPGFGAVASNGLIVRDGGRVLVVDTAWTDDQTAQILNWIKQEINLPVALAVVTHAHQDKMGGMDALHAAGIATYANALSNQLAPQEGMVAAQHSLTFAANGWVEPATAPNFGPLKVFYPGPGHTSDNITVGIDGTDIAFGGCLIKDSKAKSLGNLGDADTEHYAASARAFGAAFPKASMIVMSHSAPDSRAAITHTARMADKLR
# T1 sequence (C7C422 36-270): as above
Molecule,changes of 1H-15N TROSY-HSQC / 19F spectra upon titration (apo-NDM-1 [1]),changes of 1H-15N TROSY-HSQC / 19F spectra upon titration (di-Zn-NDM-1 [2]),Kd (di-Zn-NDM-1 [3]),"Tm of ebselen-bound di-Zn-NDM-1 (di-Zn-NDM-1 [4]; CD, ellipticity at 208 nm, di-Zn-NDM-1 alone 53.9 °C)",Tm lower than that of di-Zn-NDM-1 (di-Zn-NDM-1 [4]; ebselen-bound di-Zn-NDM-1 vs di-Zn-NDM-1),Tm of ebselen-bound apo-NDM-1 (apo-NDM-1 [5])
"O[C@@H](CS)[C@@H](O)CS (racemic) [DTT, dithiothreitol]",No changes,large chemical shift changes,30 µM,,,
"OCC(S)CS (stereo not drawn) [2,3-dimercapto-1-propanol]",No changes,large chemical shift changes,712 µM,,,
CC(CS)C(=O)O (stereo not drawn) [3-mercaptoisobutyric acid],No changes,large chemical shift changes,,,,
"c1ccc(CN(Cc2ccccn2)Cc2ccccn2)nc1 [TPA, tris-picolylamine]",only minute chemical shift changes,significant changes,,,,
N[C@@H](C(=O)N[C@@H]1C(=O)N2C(C(=O)O)=C(Cl)CS[C@H]12)c1ccccc1 [cefaclor],almost all of the cross-peaks in the 2D TROSY-HSQC spectra disappear,almost all of the cross-peaks in the 2D TROSY-HSQC spectra disappear,,,,
"O=C(O)c1cc[c]([Hg][Cl])cc1 [chloromercuribenzoic acid, 4-chloromercuribenzoic acid]",almost all of the cross-peaks in the 2D TROSY-HSQC spectra disappear,almost all of the cross-peaks in the 2D TROSY-HSQC spectra disappear,,,,
O=C(O)c1cccc(C(=O)O)n1 [dipicolinic acid],only minute chemical shift changes,significant changes,,,,
O=c1c2ccccc2[se]n1-c1ccccc1 [ebselen],almost all of the cross-peaks in the 2D TROSY-HSQC spectra disappear,almost all of the cross-peaks in the 2D TROSY-HSQC spectra disappear,,48.4 °C,about 5.5 °C,46.1 °C
c1cnc2c(c1)ccc1cccnc12 [phenanthroline],only minute chemical shift changes,significant changes,,,,
O=C(O)CNC(=O)C(CS)Cc1ccccc1 (stereo not drawn) [thiorphan],No changes,large chemical shift changes,,,,
CC(S)C(=O)NCC(=O)O (stereo not drawn) [tiopronin],No changes,large chemical shift changes,121 µM,,,
colloidal bismuth subcitrate [CBS],shifted significantly,no changes,,,,
